According to article PMC4242840 (The Journal of Cell Biology, 2014):

Columns and labels:
Format in all cases: cell-based, Saccharomyces cerevisiae
[1] = test system: RPL5 shuffle strain; test: complementation of rpl5Δ; details: SDC+FOA, 30°C, 5 d
[2] = test system: pre-60S particles; test: affinity purification of Rpl5-FTpA constructs; details: Flag-TEV-ProtA bait
Procedure, shortened: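 Rpl5 variants tagged with Flag-TEV-ProtA were purified from a 2-liter yeast culture pellet. Steps: IgG-Sepharose 90 min, TEV elution 120 min, FLAG beads 45 min, FLAG-peptide elution. Eluates were run alongside pre-60S particles purified via Nsa2-FTpA and FTpA-Rsa4, then analysed by SDS-PAGE and Western blot.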

[3] = test system: intracellular localization in yeast; test: in vivo localization of Rpl5-GFP; details: GFP fusion, wild-type strain, fluorescence microscopy
Procedure, shortened: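 A wild-type strain carried plasmid-borne Rpl5-GFP or Rpl5 Δloop2+3-GFP. Cells were grown to ~OD 0.5 in selective medium at 30°C, harvested and washed in water. They were imaged by fluorescence microscopy at room temperature (100×, NA 1.4 oil objective, EGFP filter set).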

B1: Rpl5Δloop2+3 (protein)
chain: MAFQKDAKSSAYSSRFQTPFRRRREGKTDYYQRKRLVTQHKAKYNTPKYRLVVRFTNKDIICQIISSTITGDVVLAAAYSHELPRYGITHGLTNWAAAYATGLLIARRTLQKLGLDETYKGPRPFKVFLDIGLQRTTTGARVFGALKGASDGGLYVPHSENRFPGWDRIFGGHVSQYMEELADDDEERFSELFKGYLADDIDADSLEDIYTSAHEAIRADPAFKPTEKKFTKEQYAAESKKYRQTKLSKEERAARVAAKIAALAGQQ
[1]
  growth / viability (complementation): lethal phenotype
[2]
  co-purified Spb1 and Nop2: enriched
  co-purified particles / Syo1: recovered its import factor Syo1 ([Kressler et al., 2012a]) and pre-60S particles
[2]; SDS-PAGE and Western blot
  co-purified Nsa2: normal amounts of Nsa2
  co-purified Rpl10 (uL16): lacked Rpl10 (uL16)
  co-purified Rsa4: reduced levels of Rsa4
[3]
  intracellular localization: accumulated inside the nucleus
